This note sets out measurements from article PMC6858927 (Investigational new drugs, 2019).

pIC50: −log10 of the molar value. Values joined by “and” are separate entries in the source; they are usually repeats but may differ in a detail not shown here. Equal entries are not always repeated.

Data set [1] is described as follows: Pacritinib plasma and bone marrow pharmacokinetic studies, phase I. It counts as in vivo, human. The conditions noted are these: plasma.
The subject of a further data set is MOLM13-Res. The data set can be described thus: MTT cell viability assay, AML cell line. In kind it is cell-based. The conditions noted are these: 72 h, read-out: mean IC50. In a few lines: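 FLT3-ITD+ human AML lines (MOLM13-Res is a FLT3-inhibitor-resistant MOLM13 derivative carrying D835Y) were exposed to DMSO or increasing concentrations of test compound. MTT viability was read 72 h after drug addition. Response was expressed as mean percentage of DMSO-treated control at each concentration, with 3–6 replicates, and plotted as mean ± SD, n=12.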
On the technique in general: Formazan colour is commonly taken as a measure of viable cells.

Setting [2] is: patient 11, cohort B, 100mg BID.

One may read the pIC50 as the negative decadic logarithm of the IC50, by convention in mol/L. In the case of `C1=C/COCc2cc(ccc2OCCN2CCCC2)Nc2nccc(n2)-c2cccc(c2)COC/1` [Pacritinib, 11-(2-pyrrolidin-1-yl-ethoxy)-14,19-dioxa-5,7,26-triaza-tetracyclo[19.3.1.1(2,6). 1(8,12)]heptacosa-1(25),2(26),3,5,8,10,12(27),16,21,23-decaene], the “Pacritinib D1–5h, Mean” value in data set [1] (All Patients 100 mg BID) is reported as 3.7 µg/mL; in data set [1] (cohort A, 100mg BID), 3.7 ± 1.1 µg/mL. Besides, the “Pacritinib D21–24h, Mean” value in data set [1] (All Patients 100 mg BID (cohorts A and B combined)) is 9.6 ± 4.7 µg/mL and 9.6 µg/mL. For the same compound, the “Pacritinib D1–24h, Mean” value is 6.8 ± 2.5 µg/mL and 6.8 µg/mL in data set [1] (cohort A, 100mg BID); 6.5 µg/mL in data set [1] (cohort B, 100mg BID). For the same compound, the “Pacritinib D21–5h, Mean” value in data set [1] (cohort A, 100mg BID) is 10 µg/mL. Besides, the “Pacritinib D5-pre-dose” value in data set [1] (patient 2, cohort B, 200mg BID) is reported as 9.0 µg/mL. The “Pacritinib D1–5h” value is reported as 3.0 µg/mL in data set [1] (patient 4, cohort A, 100mg BID); 3.7 µg/mL in data set [1] (patient 8, cohort A, 100mg BID); 7.4 µg/mL in data set [1] (patient 10, cohort B, 100mg BID). Moreover, the “Pacritinib D21–5h” value is 6.5 µg/mL in data set [1] (patient 4, cohort A, 100mg BID); 3.7 µg/mL in data set [1] (patient 7, cohort B, 100mg BID); 15 µg/mL in data set [1] (setting [2]). Besides, the “Pacritinib D1–24h” value is on record as 12 µg/mL in data set [1] (setting [2]) and 4.8 µg/mL in data set [1] (patient 13, cohort A, 100mg BID). Also, the pIC50 in the data set with MOLM13-Res is 6.76.
